Test results from ChEMBL document CHEMBL5576140, “Computational Design of Pore-Forming Peptides with Potent Antimicrobial and Anticancer Activities” (J Med Chem, 2024).
Activity calls are given as the source filed them. No cut-off for these calls is given here.

Assays:
[1] = system: Acinetobacter baumannii; experiment: Depolarization of cytoplasmic membrane in Acinetobacter baumannii ATCC 19606 at MIC measured for 45 mins by DiSC3-(5) dye based assay; format: functional, organism-based
Outline: (§1)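 Bacteria loaded with membrane-potential dye DiSC3-(5), then treated with peptide at its MIC for the respective strain; depolarization read as rise in dye fluorescence; polymyxin B and levofloxacin as reference antibiotics.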

[2] = system: A549; experiment: Anti-cancer activity against human A549 cells incubated for 72 hrs by Cell Titer Glo assay; format: functional, cell-based; details: A549, 72 h
[3] = system: HCT-116; experiment: pH-dependent anticancer activity against human HCT-116 cells in DMEM medium at 10 uM incubated for 1 hr; format: functional, cell-based
Outline: (§2)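 Cells cultured in RPMI, DMEM or PBS, each adjusted to pH 8, 7 or 6, plus one unadjusted (~7.6). Peptide at 10 μM for only 1 h, to limit pH drift from CO₂-bicarbonate buffering. Cell viability read. Controls were melittin, ampicillin and PBS. Two independent repetitions; effects analysed by ANOVA.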

[4] = system: Pseudomonas aeruginosa; experiment: Depolarization of cytoplasmic membrane in Pseudomonas aeruginosa PAO1 at MIC measured for 45 mins by DiSC3-(5) dye based assay; format: functional, organism-based; outline: as §1
[5] = Hemolytic activity against human RBC incubated for 1 hr by microplate reader analysis; format: toxicity, cell-based, Erythrocyte; details: red blood cells (erythrocytes)
Outline: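 Human red blood cells exposed to peptides up to 50 μM; hemolysis measured, IC50 derived where reached.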

[6] = system: T-cell line; experiment: Cytotoxicity against human T-lymphocytes assessed as deleterious effect upto 50 uM by flow cytometry; format: toxicity, cell-based
Outline: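 Whole blood from a healthy donor treated with peptides up to 50 μM; effect on B and T lymphocytes, granulocytes and monocytes assessed.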

[7] = system: Mus musculus; experiment: Induction of wound healing activity in immunosuppressed Balb/c mouse excisional dorsal wound infection model infected with Acinetobacter baumannii NCTC 13301 assessed as closed wound at about 10 mg/kg treated for 7 days once daily measured after 20 days; format: functional, organism-based; details: time 20.0 day
[8] = system: Mus musculus; experiment: Induction of wound healing activity in immunosuppressed Balb/c mouse excisional dorsal wound infection model infected with Acinetobacter baumannii NCTC 13301 assessed as area of serocellular crust at about 10 mg/kg treated for 7 days once daily measured after 20 days; format: functional; details: time 20 day
[9] = system: K562; experiment: pH-dependent anticancer activity against human K562 cells in PBS medium at 10 uM incubated for 1 hr; format: functional, cell-based; outline: as §2
[10] = system: HL-60; experiment: pH-dependent anticancer activity against human HL-60 cells in DMEM medium at 10 uM incubated for 1 hr; format: functional, cell-based; outline: as §2
[11] = system: MOLT-4; experiment: Anti-cancer activity against human MOLT-4 cells incubated for 72 hrs by Cell Titer Glo assay; format: functional, cell-based; details: MOLT-4, 72 h
[12] = system: HL-60; experiment: pH-dependent anticancer activity against human HL-60 cells in RPMI medium at 10 uM incubated for 1 hr; format: functional, cell-based; outline: as §2
[13] = system: K562; experiment: pH-dependent anticancer activity against human K562 cells in DMEM medium at 10 uM incubated for 1 hr; format: functional, cell-based; outline: as §2
[14] = system: Pseudomonas aeruginosa; experiment: Induction of outer membrane permeabilization in Pseudomonas aeruginosa PAO1 measured for 20 mins by NPN uptake assay; format: functional, organism-based
Outline: (§3)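 Outer-membrane permeabilization of Gram-negative bacteria read as rise in fluorescence of the lipophilic dye NPN, which enters only when outer-membrane integrity is compromised. Peptides applied at their MIC against the respective strain; polymyxin B and levofloxacin as reference antibiotics. Triplicates.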

[15] = system: MCF7; experiment: Anti-cancer activity against human MCF7 cells incubated for 72 hrs by Cell Titer Glo assay; format: functional, cell-based; details: MCF7, 72 h
[16] = system: PC-3; experiment: Anti-cancer activity against human PC-3 cells incubated for 72 hrs by Cell Titer Glo assay; format: functional, cell-based; details: PC-3, 72 h
[17] = system: MOLM-13; experiment: Anti-cancer activity against human MOLM-13 cells incubated for 24 hrs by WST assay; format: functional, cell-based; details: MOLM-13, 24 h
[18] = system: HCT-116; experiment: pH-dependent anticancer activity against human HCT-116 cells in PBS medium at 10 uM incubated for 1 hr; format: functional, cell-based; outline: as §2
[19] = system: K562; experiment: Anti-cancer activity against human K562 cells at 10 uM incubated for 30 mins; format: functional, cell-based
[20] = system: Mus musculus; experiment: Induction of wound healing activity in immunosuppressed Balb/c mouse excisional dorsal wound infection model infected with Acinetobacter baumannii NCTC 13301 assessed as reduction in necrosis of epidermal tissue at wound edges at about 10 mg/kg treated for 7 days once daily; format: functional, organism-based; details: time 7.0 day
[21] = system: HCT-116; experiment: Anti-cancer activity against human HCT-116 cells incubated for 72 hrs by Cell Titer Glo assay; format: functional, cell-based; details: HCT-116, 72 h
[22] = Toxicity in immunosuppressed Balb/c mouse excisional dorsal wound infection model infected with Acinetobacter baumannii NCTC 13301 assessed as body weight loss at about 10 mg/kg treated for 7 days once daily measured after 45 days; format: organism-based; details: in vivo, 1080 h, time 45 day
Outline: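 Excisional dorsal wound model in immunosuppressed mice infected with 5 × 10⁴ cells per mL of A. baumannii. Treated, PBS-treated and untreated groups were compared. Body weight and survival were followed for 45 days.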

[23] = system: Klebsiella pneumoniae; experiment: Induction of outer membrane permeabilization in Klebsiella pneumoniae ATCC 13883 measured for 20 mins by NPN uptake assay; format: functional, organism-based; outline: as §3
[24] = system: T47D; experiment: Anti-cancer activity against human T47D cells incubated for 72 hrs by Cell Titer Glo assay; format: functional, cell-based
[25] = system: MCF7; experiment: pH-dependent anticancer activity against human MCF7 cells in RPMI medium at 10 uM incubated for 1 hr; format: functional, cell-based; outline: as §2
[26] = Toxicity in neutropenic CD-1 mouse deep thigh infection model infected with Acinetobacter baumannii ATCC 19606 assessed as body weight change at 0.16 mg/kg, ip measured after 4 days; format: organism-based; details: in vivo, 96 h, time 4 day
Outline: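 Neutropenic mice infected intramuscularly in the right thigh with 10⁶ cells per mL of A. baumannii ATCC 19606. […] Body weight monitored for toxicity. Euthanasia 4 days post-infection (day 8). n = 6 per group, from three inocula.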

[27] = system: HL-60; experiment: Anti-cancer activity against human HL-60 cells incubated for 72 hrs by Cell Titer Glo assay; format: functional, cell-based; details: HL-60, 72 h
[28] = system: SK-OV-3; experiment: Anti-cancer activity against human SK-OV-3 cells incubated for 72 hrs by Cell Titer Glo assay; format: functional, cell-based; details: SK-OV-3, 72 h
[29] = system: Mus musculus; experiment: Induction of wound healing activity in immunosuppressed Balb/c mouse excisional dorsal wound infection model infected with Acinetobacter baumannii NCTC 13301 assessed as reduction in wound expansion at about 10 mg/kg treated for 7 days once daily; format: functional, organism-based; details: time 7.0 day
[30] = system: Staphylococcus aureus; experiment: Depolarization of cytoplasmic membrane in Staphylococcus aureus ATCC 12600 at MIC measured for 45 mins by DiSC3-(5) dye based assay; format: functional, organism-based; outline: as §1
[31] = system: Escherichia coli; experiment: Depolarization of cytoplasmic membrane in Escherichia coli ATCC 11775 at MIC measured for 45 mins by DiSC3-(5) dye based assay; format: functional, organism-based; outline: as §1
[32] = system: Staphylococcus aureus; experiment: Antimicrobial activity against Staphylococcus aureus NE163 harboring single transposon insertion mutation in aureolysin at 30 uM incubated for 18 hrs relative to control; format: functional
Outline: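 CA-MRSA USA300 LAC derivative JE2 and single transposon insertion mutants derived from JE2, each lacking an extracellular protease gene, were exposed to peptides up to 30 μM. The read-out was percent growth inhibition. Peptides were dissolved in PBS, and tests were run in triplicate.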

[33] = system: NCI-H460; experiment: Anti-cancer activity against human NCI-H460 cells incubated for 72 hrs by Cell Titer Glo assay; format: functional, cell-based; details: NCI-H460, 72 h

**Q.** For H-KKKKLKKILKKLFQFINQLDNQLQDIKQNK-NH2, which Activity [1] is on record?
**A.** Active

**Q.** What about the IC50 [2] of the same substance?
**A.** 1000 nM

**Q.** And the Activity [3]?
**A.** Active

**Q.** What about the Activity [4] of the same substance?
**A.** Active

**Q.** What about the IC50 at 1 h [5] of the same substance?
**A.** > 50000 nM

**Q.** What about the Activity [6] of the same substance?
**A.** Non-Toxic

**Q.** And the Activity [7]?
**A.** Active

**Q.** What about the Activity [8] of the same substance?
**A.** <10 mm2

**Q.** And the Activity [9]?
**A.** Active

**Q.** What about the Activity [10] of the same substance?
**A.** Active

**Q.** What about the IC50 [11] of the same substance?
**A.** 1000 nM

**Q.** And the Activity [12]?
**A.** Active

**Q.** What about the Activity [13] of the same substance?
**A.** Active

**Q.** What about the Activity [14] of the same substance?
**A.** Active

**Q.** What about the IC50 [15] of the same substance?
**A.** 1000 nM

**Q.** And the IC50 [16]?
**A.** 1000 nM

**Q.** What about the IC50 [17] of the same substance?
**A.** ≤ 10000 nM

**Q.** What about the Activity [18] of the same substance?
**A.** Active

**Q.** What about the Activity [19] of the same substance?
**A.** Active

**Q.** What about the Activity [20] of the same substance?
**A.** Active

**Q.** What about the IC50 [21] of the same substance?
**A.** 1000 nM

**Q.** What about the Activity [22] of the same substance?
**A.** Toxic

**Q.** What about the Activity [23] of the same substance?
**A.** Active

**Q.** And the IC50 [24]?
**A.** 1000 nM

**Q.** What about the Activity [25] of the same substance?
**A.** Active

**Q.** What about the Activity [26] of the same substance?
**A.** Non-Toxic

**Q.** What about the IC50 [27] of the same substance?
**A.** 1000 nM

**Q.** What about the IC50 [28] of the same substance?
**A.** 1000 nM

**Q.** What about the Activity [29] of the same substance?
**A.** Active

**Q.** What about the Activity [30] of the same substance?
**A.** Active

**Q.** What about the Activity [31] of the same substance?
**A.** Active

**Q.** What about the inhibition at 30 µM [32] of the same substance?
**A.** < 45%

**Q.** And the IC50 [33]?
**A.** 1000 nM
